Assay outcomes deposited in PubChem BioAssay by several laboratories.
p47phox inh – p47phox/p22phox peptide binding inhibitors, primary screen, biochemical, uHTS, NADPH oxidase regulatory subunit | fluorescence polarization, 2 h | 220,000 tested, 0.53% active | inhibition, % at 24.7 µM;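 active = inhibition above about 30%, limit read from the data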;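 note: 0% = p47phox with labelled peptide and 100% = labelled peptide alone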
TbHK1 inh – Trypanosoma brucei hexokinase 1 inhibitors, primary screen, biochemical, G6PDH-coupled NADH absorbance, MLSCN library; hexokinase 1 [Trypanosoma brucei]; 220,000 tested, 0.11% active; inhibition, % at 10 µM; recombinant TbHK1, G6PDH-coupled NADH A340;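 active = inhibition of 50% or more in the single-dose primary screen; inactive = inhibition below 50%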
Rad51 HR inh – human RAD51 strand exchange inhibitors, primary screen, biochemical, fluorescence. DNA repair protein RAD51 homolog 1 (Homo sapiens), Q06609. hRad51 DNA strand exchange, fluorescence dequenching. inhibition, % at 10 µM. 200,000 tested, 0.085% active;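 active = inhibition above 40% at the single screening dose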;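 note: 0% = DMSO control wells and 100% = blanks with heterologous ssDNA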
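material = hRad51 filaments on single-stranded DNA | reagent = Donor/quencher-labelled 47-bp dsDNA substrate | compound = 10 µM final, single point | schedule = strand-exchange reaction 15 min at room temperature | measured by = fluorescein emission 520 nm, excitation 485 nm | read-out basis = % inhibition versus plate control and blank means | benchmarks = plate controls and plate blanks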
MDM2 E3 inh – MDM2-luciferase reporter signal enhancers, primary screen, MDM2 E3 ligase inhibitor project, cell-based, luminescence, 1536-well; cell-based MDM2 ubiquitination luciferase reporter, 2 h; 0 = plate control, 100 = twice control, blank-subtracted; signal enhancement, % at 5 µM; 210,000 tested, 0.11% active; AID 1230, 2008;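 active = signal enhancement of 30% or more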;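 note: luminescence tracks abundance of the self-degrading MDM2-luciferase fusion protein; higher signal means inhibition of MDM2 E3 ligase activity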
Target sequence (Q00987 whole entry, looked up, the tested form may be a part): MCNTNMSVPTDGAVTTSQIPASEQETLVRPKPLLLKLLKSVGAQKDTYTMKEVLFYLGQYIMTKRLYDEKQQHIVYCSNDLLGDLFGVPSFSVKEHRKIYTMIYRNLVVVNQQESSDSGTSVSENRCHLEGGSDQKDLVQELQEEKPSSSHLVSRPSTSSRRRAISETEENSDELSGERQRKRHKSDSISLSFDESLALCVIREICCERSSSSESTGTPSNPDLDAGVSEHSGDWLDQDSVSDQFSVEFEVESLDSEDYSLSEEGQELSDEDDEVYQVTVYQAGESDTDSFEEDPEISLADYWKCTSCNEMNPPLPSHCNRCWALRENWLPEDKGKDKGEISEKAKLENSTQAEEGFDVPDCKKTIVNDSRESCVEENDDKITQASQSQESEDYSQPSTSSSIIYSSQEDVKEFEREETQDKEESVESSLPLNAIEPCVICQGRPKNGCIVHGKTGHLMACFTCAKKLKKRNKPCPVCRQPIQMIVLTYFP
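test system = mammalian cells stably expressing self-ubiquitinating, self-degrading MDM2 E3–luciferase fusion | quantity = 2000 cells/well | incubation = cell settling 4 h, compound treatment 2 h, both 37 °C | signal = luminescence with SteadyLite reagent, 15 min at room temperature | evaluation = % enhancement relative to plate controls after blank subtraction | benchmarks = plate controls and plate blanks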
* hit, by the source's call; ! = not active in a repeat. Only some compounds are listed: those with a hit (about 0.75% of all), similar ones and a draw of the others.

Results for CC1(C)NC(=O)N(CC(O)COC2CCCCC2)C1=O (stereo not drawn) ?
p47phox inh: 40.8*; TbHK1 inh: 5.5; MDM2 E3 inh: -1.1

What do the screens show for `CN(C)c1cc(C(F)(F)F)nc(-c2ccccn2)n1`?
p47phox inh: -6.0; TbHK1 inh: -3.2; Rad51 HR inh: -2.7; MDM2 E3 inh: 31.1*

What do the screens show for `O=C(Nc1ccc(N2CCOCC2)cc1N1CCOCC1)c1ccc([N+](=O)[O-])cc1`?
p47phox inh: -12.6; TbHK1 inh: -10.0; MDM2 E3 inh: -3.7

How did CSc1nsc(/C=C/Nc2ccc(F)cc2)c1C#N do in these assays?
p47phox inh: -45.1; TbHK1 inh: -6.2; Rad51 HR inh: -39.5; MDM2 E3 inh: 35.1*

What do the screens show for `c1ccc2c(c1)SCc1nnc(-c3ccncc3)n1-2`?
p47phox inh: -3.4; TbHK1 inh: -6.2; MDM2 E3 inh: -12.9

What do the screens show for `CCCCn1c(O)c(N=NC(=O)c2ccco2)c2ccccc21`?
p47phox inh: -17.5; TbHK1 inh: -13.8; Rad51 HR inh: 22.2; MDM2 E3 inh: 2.3

Results for Cc1c(C)c(C)c(CN2CCCC2)c(C)c1C ?
p47phox inh: -3.0; TbHK1 inh: -1.7; Rad51 HR inh: 15.4; MDM2 E3 inh: -7.2

What do the screens show for `COc1cccc(-c2cc(C(=O)Nc3cnn(Cc4ccc(F)cc4)c3)no2)c1`?
p47phox inh: 1.0; TbHK1 inh: -12.8; Rad51 HR inh: -5.1; MDM2 E3 inh: -1.0

How did CCOC(=O)c1ccc(-c2ccc(/C=N/NC(=O)CN(c3cccc(C)c3)S(C)(=O)=O)o2)cc1 do in these assays?
p47phox inh: 31.2*; TbHK1 inh: -19.5; Rad51 HR inh: -8.8; MDM2 E3 inh: -5.2

Results for O=C(CN1CCC(NC(=O)c2ccccc2)CC1)NCc1ccccc1F ?
p47phox inh: -11.8; TbHK1 inh: 15.9; Rad51 HR inh: -3.2; MDM2 E3 inh: -8.6

How did CCCOc1ccccc1N/C(=N/c1nc(C)cc(C)n1)NC(=O)COc1ccc(OC)cc1 do in these assays?
p47phox inh: 4.2; TbHK1 inh: -23.3; Rad51 HR inh: 96.7*; MDM2 E3 inh: -8.2

How did C(=N\NCc1ccccc1)/c1ccc2nccnc2c1 do in these assays?
p47phox inh: -7.3; TbHK1 inh: -19.1; MDM2 E3 inh: -12.9

What do the screens show for `COc1ccccc1N1CCN(C(c2ccc(C)cc2)c2nnnn2C(C)C)CC1` (stereo not drawn)?
p47phox inh: -5.5; TbHK1 inh: -1.2; Rad51 HR inh: -3.4; MDM2 E3 inh: 38.1*

What do the screens show for `CN(C)S(=O)(=O)c1cc(NC(=O)COC(=O)Cc2ccc(Br)cc2)ccc1Cl`?
p47phox inh: -3.3; TbHK1 inh: 4.0; MDM2 E3 inh: -6.2

How did CN1CCc2nc3sc(C(=O)C45CC6CC(CC(C6)C4)C5)c(N)c3cc2C1 do in these assays?
p47phox inh: 47.8*; TbHK1 inh: -4.3; MDM2 E3 inh: 2.0

Results for Cn1ncc(C#N)c1NC(=O)c1cc(-c2ccccc2Cl)on1 ?
p47phox inh: -3.3; TbHK1 inh: 3.6; Rad51 HR inh: 1.4; MDM2 E3 inh: -12.2

How did CCC(=O)N1CCC2(CC1)Oc1ccc(Cl)cc1C(=O)C21CC(c2ccc(Cl)cc2)=NO1 (stereo not drawn) do in these assays?
p47phox inh: -4.9; TbHK1 inh: -18.1; Rad51 HR inh: inactive; MDM2 E3 inh: -4.9

Results for Cc1cc(C)nc(S/C=C/C(=O)c2ccc(F)cc2)n1 ?
p47phox inh: -0.2; TbHK1 inh: -6.8; Rad51 HR inh: -10.2; MDM2 E3 inh: 59.2*

How did CCc1nc(C)cc2c1sc1ccccc12 do in these assays?
p47phox inh: 1.0; TbHK1 inh: -17.4; Rad51 HR inh: 12.3; MDM2 E3 inh: 5.8

What do the screens show for `CC(=O)c1cccc(NC(=O)Cn2nc(-c3ccc(Cl)cc3)ccc2=O)c1`?
p47phox inh: 11.1; TbHK1 inh: 3.0; Rad51 HR inh: -1.9; MDM2 E3 inh: 9.1

Results for CN1CCN(S(=O)(=O)c2ccc(N3CCN(S(=O)(=O)/C=C/c4ccccc4)CC3)nc2)CC1 ?
p47phox inh: 39.7*; TbHK1 inh: -4.6; Rad51 HR inh: -4.9; MDM2 E3 inh: -4.9

Results for O=C(Nc1cccc(C(=O)O)c1)/C(=C\c1ccccc1)NC(=O)c1cccc2ccccc12 ?
p47phox inh: 122.2*; TbHK1 inh: -2.8

Results for O=C(CN1C(=O)COc2ccc(Cl)cc21)Nc1ccc2c(c1)OCCO2 ?
p47phox inh: -7.8; TbHK1 inh: -6.5; Rad51 HR inh: 3.3; MDM2 E3 inh: -7.3

Results for O=c1[nH]c(CSc2nc3ccccc3s2)nc2ccccc12 ?
p47phox inh: -15.2; TbHK1 inh: -11.5; Rad51 HR inh: -0.9

Results for O=C(Cn1cnc2ccccc2c1=O)NCCC(=O)N1CCN(Cc2ccccc2)CC1 ?
p47phox inh: -5.1; TbHK1 inh: -1.3; Rad51 HR inh: -1.1; MDM2 E3 inh: 34.4*

What do the screens show for `COC(=O)c1sc(N2C(=O)c3oc4ccccc4c(=O)c3C2c2cccs2)nc1C` (stereo not drawn)?
p47phox inh: 49.5*; TbHK1 inh: -13.0; Rad51 HR inh: -0.8; MDM2 E3 inh: -18.0

What do the screens show for `COc1cccc(NC(=O)N2CCCC2)c1`?
p47phox inh: -6.0; TbHK1 inh: -1.0; Rad51 HR inh: 42.5*; MDM2 E3 inh: -11.1

What do the screens show for `CC1CC(CC(C)C(=O)NC(=S)Nc2ccc(S(N)(=O)=O)cc2)C(=O)O1` (stereo not drawn)?
p47phox inh: -6.5; TbHK1 inh: 0.2; Rad51 HR inh: -10.2; MDM2 E3 inh: -8.5

How did O=C(CNC(=O)C1CCCCC1)Nc1cc(Cl)ccc1Cl do in these assays?
p47phox inh: -7.2; TbHK1 inh: -0.4; Rad51 HR inh: 5.9; MDM2 E3 inh: -5.4

What do the screens show for `CCOC(=O)C1=C(c2ccccc2)NC(N)=NC1c1ccc(OCc2ccc(Cl)cc2)c(OC)c1` (stereo not drawn)?
p47phox inh: 70.7*; TbHK1 inh: 43.8; Rad51 HR inh: -6.3; MDM2 E3 inh: -5.1

How did O=C(O)COc1ccc(S(=O)(=O)c2ccc(OCC(=O)O)cc2)cc1 do in these assays?
p47phox inh: 34.9*; TbHK1 inh: 1.6; MDM2 E3 inh: -17.6

Results for Cc1ccc(C(C)C)c(OCc2nn(CC(=O)c3ccc(Cl)cc3)c3[n+]2CCCCC3)c1 ?
p47phox inh: 15.7; TbHK1 inh: 16.7; Rad51 HR inh: 3.4; MDM2 E3 inh: -21.3

What do the screens show for `COc1ccc(C2NCCc3c2[nH]c2ccccc32)cc1CSc1nc2ccccc2s1` (stereo not drawn)?
p47phox inh: 58.4*; TbHK1 inh: 1.2; Rad51 HR inh: -4.6; MDM2 E3 inh: 4.0

How did COc1cccc(-c2cc(C(=O)Nc3cnn(Cc4ccccc4C)c3)no2)c1 do in these assays?
p47phox inh: 70.0*; TbHK1 inh: -6.5; MDM2 E3 inh: -10.5

Results for Cc1cccc(Oc2nc(CN3CCOCC3)nc3sc4c(c23)CCCC4)c1 ?
p47phox inh: -8.9; TbHK1 inh: 8.4; Rad51 HR inh: -3.9; MDM2 E3 inh: -10.1
